Assay results reported in ChEMBL document CHEMBL4513216, “Probing the Open Global Health Chemical Diversity Library for Multistage-Active Starting Points for Next-Generation Antimalarials” (ACS Infect Dis, 2020).

Assay: Toxicity liver stage against HepG2, at 10uM
Type: cell-based
Set-up: test concentration 10 uM, cell line HepG2-A16-CD81EGFP
Details: human, HepG2-A16-CD81EGFP cells; read-out: INHIBITION
How it was run: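 Uninfected HepG2-A16-CD81EGFP cells, 3 × 10^3 per well, 1536-well, plated on prespotted compound at 10 μM final, parasite-free screening media added to match infected plates; puromycin 10 μM positive, DMSO 0.5% negative; run in parallel with 48 h PbLuc assay at 37 °C, 5% CO2; viability by CellTiter-Glo luminescence, normalized to controls.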

| SMILES | cytotoxicity at 10 µM |
| --- | --- |
| CCNc1nnc(CCn2nc(C)c(Br)c2C)s1 | 2.14% |
| CC(C)CN1CC[C@H](c2nnc(COc3ccc(F)cc3)o2)C1 | -1.81% |
| O=C1N(Cc2cccnc2)C[C@H]2CN(S(=O)(=O)c3ccccc3)CCN12 | 1.08% |
| CC(C)(C)CC(=O)NC[C@H]1OC[C@@H](NCc2ccccn2)[C@@H]1O | -5.28% |
| CC(C)CC1SCC(=O)Nc2c1cnn2C1CCCC1 (stereo not given) | -2.17% |
| COc1ccccc1-c1cc(C(=O)Nc2nc[nH]n2)[nH]n1 | -2.2% |
| CCCS(=O)(=O)N1CCN(c2ccc3nnc(CC)n3n2)CC1 | 8.75% |
| CC(=O)N1CCC2(CC1)[C@@H]1CN(C(=O)N(C)C)C[C@@H]1C(=O)N2C | 2.38% |
| CC(C)C(=O)NC1COC2(CCN(C(=O)c3ccc[nH]3)CC2)C1 (stereo not given) | 6.15% |
| CN1C(=O)CCCC12CCCN(C(=O)c1ccc3c(c1)OCO3)C2 (stereo not given) | 0.758% |
| CC(C)NC(=O)C1CN(Cc2cccs2)Cc2ccnn2C1 (stereo not given) | -1.89% |
| Cc1cccc(N2CCCC3(C2)CN(S(C)(=O)=O)CCO3)c1 (stereo not given) | 10.2% |
| Cc1ccc(N2CCCc3sc(C(=O)NCc4ccc(C)o4)nc32)nn1 | 4.93% |
| CN(C(=O)Cn1nc(-c2ccc(Cl)cc2)ccc1=O)C1CCS(=O)(=O)C1 (stereo not given) | 1.96% |
| O=c1c(S(=O)(=O)N2CCCCC2)cccn1Cc1cccnc1 | -2.56% |
| CCSC1=Nc2c(cnn2-c2ccc(Cl)cc2)C2=NCCCN12 | 8.49% |
| O=C(NCCc1c[nH]cn1)c1ccc2c(c1)C(=O)N(C1CC1)C2=O | 11.7% |
| CN(C)Cc1nn(C)c2c1CCN(S(=O)(=O)c1cccs1)C2 | 4.52% |
| COc1ccc(-c2cc(C3(O)CCOC(C)(C)C3)on2)cc1 (stereo not given) | -3.12% |
| CNc1cc(C)nc(C2CN(Cc3ccc(Cl)cn3)CCO2)c1 (stereo not given) | -26.2% |
| CN1CCCCC[C@@H]2[C@@H]1[C@H](c1ccccc1)CN2C(=O)c1ccccn1 | -24.5% |
| COC(=O)c1ccc(C(=O)N2CCc3c(ncn3C3CC3)C2)cc1 | -3.34% |
| O=C(Nc1cccc(F)c1)N1CCC(CO)(Nc2ccccc2)CC1 | -5.04% |
| CC(C)(C)OC(=O)NCC1CCN(C(=O)c2cc(Cl)c[nH]2)CC1 | -3.26% |
| NC(=O)C(NCCc1ccc(Cl)s1)c1ccccc1 (stereo not given) | 6.13% |
| CC(C)CN(CC(F)(F)F)S(=O)(=O)c1cc(C(N)=O)n(C)c1 | -3.22% |
| CC1CN(C)c2ccccc2CN1C(=O)c1cc(C#N)cn1C (stereo not given) | 14.6% |

| SMILES | cytotoxicity at 10 µM |
| --- | --- |
| COc1ncccc1CNC(=O)C1=NN(c2ccccc2)C(=O)CN1 | 2.54% |
| CCOC1CCN(C(=O)c2cc(-c3ccc(Cl)cc3)on2)CC1 | -5.08% |
| O=C(NCC1CC1)C1CSCN1S(=O)(=O)c1ccccc1 (stereo not given) | -4.43% |
| Cc1cccc(C)c1OCC(=O)Nc1cccn(C)c1=O | 4.08% |
| O=C(Cc1cc2c(cc1Br)OCCO2)NC1CCS(=O)(=O)C1 (stereo not given) | 10.1% |
| O=C(c1nccc2ccccc12)N(Cc1ccco1)CC1CCCO1 (stereo not given) | -6.25% |
| O=c1ccn(Cc2nc(-c3ccccc3F)cs2)c(=O)[nH]1 | -1.2% |
| Cc1csc(N2CCCN(C(=O)c3ccsc3)CC2)n1 | 5.28% |
| C=C(C)CN1CCC(Nc2nc(C)ns2)CC1 | -8.39% |
| CC(C)Cc1ncc(CNc2cnccc2CO)s1 | -6.53% |
| CC(C)C(=O)N(C)Cc1nnc2n1CCCCC2 | -8.2% |
| CC(C)OCCCNC(=O)NC(C)c1ccc(-n2cncn2)cc1 (stereo not given) | -5.32% |
| CN(CCn1cnnc1)S(=O)(=O)c1ccc(C(F)(F)F)nc1 | 6.71% |
| CC(CO)(NC(=O)NCCc1ccc(Br)s1)C1CC1 (stereo not given) | -2.43% |
| CC(C)N(Cc1cccnc1)C(=O)CCSc1ccc(C#N)cc1 | 27.1% |
| COCCNC(=O)Nc1ccc(-c2nc(C(C)C)no2)cc1 | 0.0793% |
| CCCNC(=O)CN1CCOC(c2ccc(Br)cc2)C1 (stereo not given) | -2.56% |
| CCCC(NC(=O)c1ccc(OC)cc1F)c1nnn[nH]1 (stereo not given) | -7.61% |
| CN(CCC(F)(F)F)C(=O)C1CCCN1C(=O)OC(C)(C)C (stereo not given) | -0.653% |
| O=C1N(CCCc2ccccc2)CCCC1(O)CN1CCC(CO)CC1 (stereo not given) | -10.5% |
| CN1C(=O)CC(C(=O)O)C12CCN(Cc1ccc(F)c(Cl)c1)CC2 (stereo not given) | 0.998% |
| C[C@@H]1CN(C2(C(=O)N3CCNCC3)Cc3ccccc3C2)C[C@H](C)O1 | -4.17% |
| Cc1cc(C)c(C(=O)N2CCC3(CCCNC3)C2)cc1C (stereo not given) | 2.52% |
| Cc1cc(N(C)CCCn2cccn2)nc(-c2cccnc2)n1 | 16.3% |
| CCCC1(CO)CCCN(Cc2ncccn2)C1 (stereo not given) | -1.89% |
| CCn1c(C2CCCN(Cc3ccc(F)cc3Cl)C2)nn(C)c1=O (stereo not given) | -2.75% |
| CCn1c(N)nc2cc(C(=O)N3CCC(N4CCCC4)CC3)cnc21 | -1.56% |

| SMILES | cytotoxicity at 10 µM |
| --- | --- |
| CN1CCC(c2nnc(CN3CCCC3)n2C2CC2)CC1 | -11.4% |
| COc1ccccc1C1CNC(=O)c2nc(-c3cnn(C)c3)[nH]c2C1 (stereo not given) | -5.33% |
| CCOCC(O)CN1CCN(C(=O)c2ccccc2F)CC1 (stereo not given) | -2.15% |
| CC(C)(NCC(=O)NCC1CC1)c1ccc2c(c1)OCCO2 | -9.8% |
| Cc1ncc(CN2CCCC(c3cc(C(N)=O)[nH]n3)C2)s1 (stereo not given) | -27.7% |
| Cc1cccc(OCCC(=O)NCC2CN(C)CCO2)c1C (stereo not given) | -6.3% |
| Cc1n[nH]c(=O)c(C(=O)N2CCN(CCc3cccs3)CC2)c1C | -6.22% |
| CC(C)Cc1cc(C(=O)NCCN2CCCS2(=O)=O)[nH]n1 | -7.39% |
| COc1cccc2cc(CNC(=O)N3CCC(C(N)=O)CC3)oc12 | -6.13% |
| CCC(C#N)NC(=O)c1cc(Br)c2c(c1)OCCO2 (stereo not given) | -15.7% |
| Cc1nnc(CN2CCCC(c3noc(C4CC4)n3)C2)o1 (stereo not given) | -16% |
| Cc1cnn(CC2CCCN2CC(=O)Nc2cc(C(C)C)no2)c1 (stereo not given) | 4.23% |
| CCOC(=O)N1CCC(NC(=O)Nc2cccnc2OCC)CC1 | -31.9% |
| Cc1nn(C)c(N2CCOCC2)c1CNCc1ccc(CO)c(F)c1 | -14.5% |
| Cc1oc(-c2ccco2)nc1CC(=O)N1CCC(CCO)C1 (stereo not given) | -2.02% |
| Cc1cc(NC(=O)CN2CCn3c(nnc3-c3ccccc3)C2)no1 | -2.38% |
| Cc1ccc(CN2C[C@@H]3[C@@H](C(=O)NCC(C)C)CCS(=O)(=O)[C@@H]3C2)cc1 | 0.793% |
| COCCN1CC[C@@H]2OC(COCC(=O)N3CCCC3)CC[C@@H]21 (stereo not given in full) | -3.29% |
| c1cc(CN2CCc3ncc(CN4CCOCC4)n3CC2)cs1 | -0.269% |
| Cc1ccc(N2CC3(COCCN(Cc4ccncc4)C3)OCC2=O)s1 (stereo not given) | 8.59% |
| CCn1nc(C)cc1C(=O)N1C[C@H]2CCC[C@@]2(COc2ccccn2)C1 | 0.529% |
| CS(=O)(=O)N1CC[C@H]2O[C@H](C(=O)NCCc3ccncc3)CC[C@H]21 | 4.41% |
| Cn1ccnc1CN1CCC2(CC1)CCN(Cc1ccoc1)C2 | -6.08% |
| Cn1cccc1C(=O)N[C@@H]1CN(Cc2ccsc2)[C@@H]2COC[C@@H]21 | 9.9% |
| Cc1ccc(CN2CC[C@@H]3[C@@H](CO[C@H]3CN3CCN(C)CC3)C2)s1 | 7.57% |
| O[C@@H]1CC(CNCc2ccccn2)(COc2cccnc2)C[C@@H]1O (stereo not given in full) | -10.3% |
